Test results: ChEMBL document CHEMBL2016444, “Discovery of novel 2-piperidinol-3-(arylsulfonyl)quinoxalines as phosphoinositide 3-kinase α (PI3Kα) inhibitors” (Bioorg Med Chem, 2012)
Calls of active or inactive are those of the source. The calls are words filed in the database; no cut-off is given here.

Tests used:
[1] = test system: PC-3; assay: Cytotoxicity against human PC3 cells after 72 hrs by MTT assay; format: functional, cell-based; settings: PC-3, 72 h
How it was run: (§1)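 Cells grown in RPMI-1640 with heat-inactivated 10% FBS, penicillin 100 units/mL, streptomycin, 37 °C, 20% O₂, 5% CO₂. Compounds from 10.0 mg/mL DMSO stocks, diluted. Cells plated 24 h, then exposed to a range of concentrations for 72 h; viable cells read by MTT kit per manufacturer's instructions.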

[2] = test system: A549; assay: Cytotoxicity against human A549 cells after 72 hrs by MTT assay; format: functional, cell-based; settings: A549, 72 h; how it was run: as §1
[3] = test system: HCT-116; assay: Cytotoxicity against human HCT116 cells after 72 hrs by MTT assay; format: functional, cell-based; settings: HCT-116, 72 h; how it was run: as §1
[4] = test system: HL-60; assay: Cytotoxicity against human HL60 cells after 72 hrs by MTT assay; format: functional, cell-based; settings: HL-60, 72 h; how it was run: as §1
[5] = test system: KB; assay: Cytotoxicity against human KB cells after 72 hrs by MTT assay; format: functional, cell-based; how it was run: as §1
[6] = target: T1, Phosphatidylinositol 4,5-bisphosphate 3-kinase catalytic subunit alpha isoform (Homo sapiens, UniProt P42336); assay: Inhibition of PI3Kalpha using diC8-PI(4,5)P2 as substrate after 3 hrs by competitive fluorescence polarization assay
How it was run: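 Competitive fluorescence polarization. Buffer includes MgCl₂ and 10 mM DTT, with diC₈-PI(4,5)P₂ as substrate. Incubated 3 h at room temperature, then quenched with chelators. Phosphoinositide binding protein and a fluorophore-labeled phosphoinositide tracer were added, and samples equilibrated 1 h in the dark before reading.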

[7] = target: T1, Phosphatidylinositol 4,5-bisphosphate 3-kinase catalytic subunit alpha isoform; assay: Inhibition of PI3Kalpha-mediated AKT Ser473 phosphorylation in human PC3 cells at 10 uM after 3 hrs by Western blot analysis; format: cell-based; settings: PC-3
How it was run: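 PC3 cells exposed to compound for 3 h. Lysates run on SDS–PAGE and probed for pAkt Ser473 by Western blot, with actin as internal control.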

[8] = target: T1, Phosphatidylinositol 4,5-bisphosphate 3-kinase catalytic subunit alpha isoform; assay: Ratio of IC50 for WR1 to compound IC50 for PI3Kalpha using diC8-PI(4,5)P2 as substrate after 3 hrs by competitive fluorescence polarization assay

T1 sequence (P42336 whole entry, canonical isoform): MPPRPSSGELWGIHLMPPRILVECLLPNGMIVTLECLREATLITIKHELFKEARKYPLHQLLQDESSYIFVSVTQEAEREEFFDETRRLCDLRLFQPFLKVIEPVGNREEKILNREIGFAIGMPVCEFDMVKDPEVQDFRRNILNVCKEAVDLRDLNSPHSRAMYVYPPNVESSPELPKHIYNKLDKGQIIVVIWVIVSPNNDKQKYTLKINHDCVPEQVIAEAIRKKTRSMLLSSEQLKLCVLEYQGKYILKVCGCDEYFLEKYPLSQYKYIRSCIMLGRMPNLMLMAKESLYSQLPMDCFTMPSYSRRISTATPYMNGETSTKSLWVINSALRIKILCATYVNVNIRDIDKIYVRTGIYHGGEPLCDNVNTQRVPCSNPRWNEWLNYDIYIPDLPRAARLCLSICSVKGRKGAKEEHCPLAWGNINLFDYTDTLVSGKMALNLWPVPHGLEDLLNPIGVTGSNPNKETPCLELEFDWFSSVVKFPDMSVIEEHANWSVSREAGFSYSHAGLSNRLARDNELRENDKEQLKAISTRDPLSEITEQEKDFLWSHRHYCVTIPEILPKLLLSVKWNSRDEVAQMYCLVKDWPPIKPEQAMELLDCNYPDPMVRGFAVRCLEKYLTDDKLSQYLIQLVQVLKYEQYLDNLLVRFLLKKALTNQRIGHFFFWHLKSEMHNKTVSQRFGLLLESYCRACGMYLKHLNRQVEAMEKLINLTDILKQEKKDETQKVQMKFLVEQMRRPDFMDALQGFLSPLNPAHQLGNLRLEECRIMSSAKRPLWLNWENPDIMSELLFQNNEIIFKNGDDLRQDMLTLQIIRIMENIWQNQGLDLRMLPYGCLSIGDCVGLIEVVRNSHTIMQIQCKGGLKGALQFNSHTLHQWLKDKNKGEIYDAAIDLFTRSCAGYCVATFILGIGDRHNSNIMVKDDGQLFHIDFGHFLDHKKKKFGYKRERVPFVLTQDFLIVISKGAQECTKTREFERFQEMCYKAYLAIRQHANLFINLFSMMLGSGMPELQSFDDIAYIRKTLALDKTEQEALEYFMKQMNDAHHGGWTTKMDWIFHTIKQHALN

| IC50 [6] | inhibition [7] | Ratio IC50 [8] | SMILES | IC50 [1] | IC50 [2] | IC50 [3] | IC50 [4] | IC50 [5] |
| --- | --- | --- | --- | --- | --- | --- | --- | --- |
| – | – | – | Cc1ccc(S(=O)(=O)c2nc3ccccc3nc2N2CCCC2)cc1 | > 50 µM | > 50 µM | > 50 µM | 9.72 µM | > 50 µM |
| – | – | – | O=S(=O)(c1ccc(F)cc1)c1nc2ccccc2nc1N1CCCC1 | 12.4 µM | 31.1 µM | 20.6 µM | 12.8 µM | 30.1 µM |
| – | – | – | Cc1ccc(S(=O)(=O)c2nc3ccccc3nc2N2CCC(O)CC2)cc1 | 9.52 µM | 4.02 µM | 5.44 µM | 4.05 µM | 6.14 µM |
| > 50 µM | – | – | O=S(=O)(c1ccccc1)c1nc2ccccc2nc1N1CCc2ccccc2C1 | 5.01 µM | 19.8 µM | 18.7 µM | 0.88 µM | 26.3 µM |
| – | – | – | COc1ccc(S(=O)(=O)c2nc3ccccc3nc2N2CCCC2)cc1 | > 50 µM | > 50 µM | > 50 µM | 16 µM | > 50 µM |
| – | – | – | O=S(=O)(c1ccc(Br)cc1)c1nc2ccccc2nc1N1CCCC1 | > 50 µM | > 50 µM | 37.7 µM | 6.07 µM | > 50 µM |
| 0.025 µM | Active | – | O=S(=O)(c1ccc(Br)cc1)c1nc2ccccc2nc1N1CCC(O)CC1 | 2.02 µM | 0.95 µM | 1.65 µM | 0.34 µM | 2.32 µM |
| 0.079 µM | – | 6 | O=S(=O)(c1ccccc1)c1nc2ccccc2nc1N1CCC(O)CC1 | 4.98 µM | 2.06 µM | 1.87 µM | 2.9 µM | 5.36 µM |
| – | – | – | COc1ccc(S(=O)(=O)c2nc3ccccc3nc2N2CCc3ccccc3C2)cc1 | > 50 µM | > 50 µM | 22.1 µM | 3.69 µM | > 50 µM |
| – | – | – | COc1ccc(S(=O)(=O)c2nc3ccccc3nc2N2CCC(O)CC2)cc1 | 9.73 µM | 5.11 µM | 4.69 µM | 3.23 µM | 8.06 µM |
| – | – | – | O=S(=O)(c1ccc(F)cc1)c1nc2ccccc2nc1N1CCCC(O)C1 (stereo unspecified) | 2.13 µM | 8.17 µM | 5.5 µM | 2.62 µM | 18.3 µM |
| – | – | – | O=S(=O)(c1ccc(Br)cc1)c1nc2ccccc2nc1N1CCc2ccccc2C1 | > 50 µM | > 50 µM | > 50 µM | 2.61 µM | > 50 µM |
| 0.44 µM | – | – | O=S(=O)(c1ccccc1)c1nc2ccccc2nc1N1CCOCC1 | 18.9 µM | 12.6 µM | 5.35 µM | 4.47 µM | – |
| – | – | – | O=S(=O)(c1ccc(Br)cc1)c1nc2ccccc2nc1N1CCCC(O)C1 (stereo unspecified) | 3.69 µM | 2.1 µM | 2.11 µM | 3.43 µM | 3.72 µM |
| – | – | – | O=S(=O)(c1ccc(F)cc1)c1nc2ccccc2nc1N1CCC(O)CC1 | 2.01 µM | 20.2 µM | 1.34 µM | 1.45 µM | 9.58 µM |
| – | – | – | COc1ccc(S(=O)(=O)c2nc3ccccc3nc2N2CCCC(O)C2)cc1 (stereo unspecified) | 3.41 µM | 2.18 µM | 3.52 µM | 3.05 µM | 2.12 µM |
| – | – | – | O=S(=O)(c1ccccc1)c1nc2ccccc2nc1N1CCCC(O)C1 (stereo unspecified) | 2.1 µM | 0.31 µM | 1.39 µM | 3.02 µM | 3.59 µM |
| – | – | – | O=S(=O)(c1ccc(F)cc1)c1nc2ccccc2nc1N1CCc2ccccc2C1 | 9.23 µM | 22.9 µM | 16.6 µM | 4.08 µM | 35.4 µM |
| – | – | – | Cc1ccc(S(=O)(=O)c2nc3ccccc3nc2N2CCc3ccccc3C2)cc1 | 22.4 µM | > 50 µM | 39 µM | 3.61 µM | 32.1 µM |
| 21.8 µM | – | – | O=S(=O)(c1ccccc1)c1nc2ccccc2nc1N1CCCC1 | 20.8 µM | 34.8 µM | 24.2 µM | 3.46 µM | 35.8 µM |
| – | – | – | Cc1ccc(S(=O)(=O)c2nc3ccccc3nc2N2CCCC(O)C2)cc1 (stereo unspecified) | 5.33 µM | 1.35 µM | 3.27 µM | 6.08 µM | 6.08 µM |
